# Reference: ChEMBL document CHEMBL1123363, “(5-Amino-1,3-dimethyl-1H-pyrazol-4-yl)(2-fluorophenyl)methanones . A series of novel potential antipsychotic agents” (J Med Chem, 1986)
# Experiments:
# [1] = molecular target: T1, Adenosine receptor A1 (Rattus norvegicus, UniProt P25099); assay: Binding affinity towards adenosine A1 receptor using [3H]- CHA
# T1 sequence (P25099 whole entry): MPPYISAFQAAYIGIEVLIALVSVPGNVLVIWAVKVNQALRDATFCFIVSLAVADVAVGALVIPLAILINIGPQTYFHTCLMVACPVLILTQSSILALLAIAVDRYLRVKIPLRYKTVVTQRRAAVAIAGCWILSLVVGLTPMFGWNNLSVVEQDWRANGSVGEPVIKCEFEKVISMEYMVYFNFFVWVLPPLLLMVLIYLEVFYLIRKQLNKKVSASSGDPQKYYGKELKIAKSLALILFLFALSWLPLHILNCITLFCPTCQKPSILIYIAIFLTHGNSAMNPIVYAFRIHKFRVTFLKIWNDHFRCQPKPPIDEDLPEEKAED
# Summary of the method: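 Adenosine A1 binding in membranes of rat whole brain minus brain stem and cerebellum (male Long-Evans, 150–250 g), using [3H]-CHA at 1.0 nM final. Theophylline at 1 mM final was the reference. IC50 from four or five concentrations by nonlinear fit.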
# [2] = Displacement of [3H]flunitrazepam from rat brain GABA-A benzodiazepine receptor
# [3] = test system: Mus musculus; assay: Inhibition of apomorphine-induced climbing in mice after intraperitoneal administration; assay type: functional; details: ip
# Summary of the method: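 Male Swiss–Webster mice (25–35 g), ten per dose, were acclimated 30 min in cylindrical cages and then dosed ip. One hour later they received apomorphine 3 mg/kg sc. Climbing was scored in 30-s tests every 5 min for 30 min, starting 15 min after apomorphine. ED50 from at least three doses by nonlinear regression.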
# [4] = species on record: Mus musculus; assay: Ability to inhibit locomotor activity using ataxia test.; assay type: functional; details: read-out: MED
# Summary of the method: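 Male Swiss–Webster mice (20–30 g, unfasted), nine per dose in groups of three, dosed ip in 0.2% methocel (dose as parent compound) 1 h before testing. Ataxia was scored first on an inverted screen over 60 s as % of mice falling. […] ED50 from at least three doses.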
# [5] = test system: Rattus norvegicus; assay: Compound was tested for serum prolactin assay method in rats at 100 mg/kg dose after peroral administration; assay type: functional; details: route oral
# Summary of the method: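 Seven-week-old male Sprague–Dawley rats, five per group, were dosed orally and killed by decapitation 1 h later. Serum prolactin from trunk blood was measured by radioimmunoassay with [125I]-PRL and expressed as % of control (mean ± SEM).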
# [6] = Inhibition of sidman avoidance in squirrel monkeys after peroral administration; assay type: functional; details: po
# Summary of the method: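 Mature squirrel monkeys, trained on a modified Sidman avoidance lever schedule, were dosed orally and tested in 6-h sessions. Inhibition was expressed as % of each animal's own nondrug responding. At least three doses were given to four animals, with sessions at least 1 week apart. ED50 from nonlinear regression.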
# [7] = test system: Rattus norvegicus; assay: Compound was tested for its affect on the accumulation of the dopamine metabolite homovanillic acid (HAV) in the rat striatum at 25 mg/kg dose after peroral administration; assay type: functional; details: route oral
# Summary of the method: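 Male Long–Evans rats were dosed orally and decapitated 2 h later. Striatal HVA was isolated on Sephadex G-10 and measured spectrofluorometrically, expressed as % control ± SEM.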
# [8] = molecular target: T2, Adrenergic receptor alpha-1 (Rattus norvegicus, UniProt P15823+P23944+P43140)
# T2 sequence (P15823 whole entry): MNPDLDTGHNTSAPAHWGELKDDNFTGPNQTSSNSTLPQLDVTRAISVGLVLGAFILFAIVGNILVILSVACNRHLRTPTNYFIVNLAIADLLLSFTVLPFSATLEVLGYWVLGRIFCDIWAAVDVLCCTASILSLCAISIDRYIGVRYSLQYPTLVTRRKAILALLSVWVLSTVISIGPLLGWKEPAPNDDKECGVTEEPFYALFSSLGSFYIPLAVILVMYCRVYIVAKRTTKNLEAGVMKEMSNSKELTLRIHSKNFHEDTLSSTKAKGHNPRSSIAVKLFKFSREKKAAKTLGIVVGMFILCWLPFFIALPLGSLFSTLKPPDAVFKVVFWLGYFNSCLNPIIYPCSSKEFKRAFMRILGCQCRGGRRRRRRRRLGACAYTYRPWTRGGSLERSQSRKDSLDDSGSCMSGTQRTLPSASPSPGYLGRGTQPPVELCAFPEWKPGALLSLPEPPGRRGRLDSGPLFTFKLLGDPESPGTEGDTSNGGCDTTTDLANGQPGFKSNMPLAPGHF
# T2 sequence (P23944 whole entry): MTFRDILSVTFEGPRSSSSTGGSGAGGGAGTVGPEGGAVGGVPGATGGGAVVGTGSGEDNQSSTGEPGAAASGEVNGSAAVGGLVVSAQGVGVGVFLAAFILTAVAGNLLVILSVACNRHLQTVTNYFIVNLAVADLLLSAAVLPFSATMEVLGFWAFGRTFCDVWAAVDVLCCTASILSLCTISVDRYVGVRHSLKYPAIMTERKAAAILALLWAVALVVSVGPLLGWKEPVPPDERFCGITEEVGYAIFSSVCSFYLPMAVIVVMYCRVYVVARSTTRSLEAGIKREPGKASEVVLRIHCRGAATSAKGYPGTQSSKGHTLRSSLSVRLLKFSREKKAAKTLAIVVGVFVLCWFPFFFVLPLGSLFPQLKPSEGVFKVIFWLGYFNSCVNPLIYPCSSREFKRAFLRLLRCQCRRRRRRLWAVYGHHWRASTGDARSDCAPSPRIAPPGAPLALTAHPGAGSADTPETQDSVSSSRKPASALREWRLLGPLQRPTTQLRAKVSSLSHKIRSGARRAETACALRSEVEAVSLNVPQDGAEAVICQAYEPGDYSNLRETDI
# T2 sequence (P43140 whole entry): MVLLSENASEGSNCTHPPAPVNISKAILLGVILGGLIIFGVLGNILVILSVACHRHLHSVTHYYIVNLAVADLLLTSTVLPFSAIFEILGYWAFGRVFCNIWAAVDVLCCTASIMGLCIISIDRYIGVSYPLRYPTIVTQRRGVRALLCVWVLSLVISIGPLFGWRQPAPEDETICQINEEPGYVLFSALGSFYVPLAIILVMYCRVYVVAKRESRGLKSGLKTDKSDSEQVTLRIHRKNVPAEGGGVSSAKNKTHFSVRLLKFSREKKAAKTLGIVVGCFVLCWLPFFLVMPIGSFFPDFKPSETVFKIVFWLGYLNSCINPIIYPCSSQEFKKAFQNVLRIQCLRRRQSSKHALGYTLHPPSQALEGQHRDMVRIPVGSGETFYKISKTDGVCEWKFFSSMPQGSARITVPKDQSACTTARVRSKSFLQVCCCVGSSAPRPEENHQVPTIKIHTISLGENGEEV
IC50 [1],IC50 [2],IC50 [8],SMILES,ED50 [3],minimal effective dose [4],Control [5],ED50 [6],Control [7]
> 10 µM,> 10 µM,,CCN(CC)CC(=O)Nc1c(C(=O)c2ccccc2F)c(C)nn1C,> 100 mg/kg,30 mg/kg,21.8%,15.6 mg/kg,114.9%
> 10 µM,> 10 µM,> 10 µM,Cc1nn(C)c(N)c1C(=O)c1ccccc1F,,< 10 mg/kg,,,
,> 10 µM,> 10 µM,Cc1nn(C)c(NC(=O)CNCCCN2CCCCC2C)c1C(=O)c1ccccc1F (stereo not drawn),> 100 mg/kg,30 mg/kg,51%,12.7 mg/kg,95.8%
